Data: ChEMBL document CHEMBL2016546, “Synthesis, characterization, molecular docking and cytotoxic activity of novel plumbagin hydrazones against breast cancer cells” (Bioorg Med Chem Lett, 2012)
Active and inactive are the calls of the source. The rule behind the calls is not given here.

Tests used:
MCF7 = test: Antiproliferative activity against ER-positive human MCF7 cells after 48 hrs by MTT assay; details: MCF7, 48 h
[1] = Partition coefficient, log P pf the compound; format: physicochemical; details: octanol/water
[2] = molecular target: Transcription factor p65 (Homo sapiens) (UniProt Q04206); test: Inhibition of NFkappaB p65 subunit expression in human MDA-MB-231 cells at 1.5 uM after 48 hrs by Western blot analysis; format: cell-based
Procedure, shortened: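 MDA-MB-231 cells were exposed to compounds for 48 h, with a vehicle-treated control. NF-κB p65 subunit levels were detected by Western blot, using β-actin as the protein loading control.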

MDA-MB-468 = test: Antiproliferative activity against ER-negative human MDA-MB-468 cells after 48 hrs by MTT assay; format: functional, cell-based; details: MDA-MB-468, 48 h
Procedure, shortened: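 MDA-MB-468 cells plated at 3 × 10³/well in medium containing 10% fetal calf serum, penicillin (50 U/mL) and streptomycin, at 37 °C under 5% CO₂. DMSO-dissolved compounds were added 24 h post-seeding and exposure lasted 48 h. MTT (0.5 mg/mL) was applied for 2 h at 37 °C, then DMSO for 30 min at room temperature. Eight wells per treatment, at least three independent repeats.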

MDA-MB-231 = test: Antiproliferative activity against ER-negative human MDA-MB-231 cells after 48 hrs by MTT assay; details: MDA-MB-231, 48 h

Sequence of Transcription factor p65 (Homo sapiens) (Q04206 whole entry): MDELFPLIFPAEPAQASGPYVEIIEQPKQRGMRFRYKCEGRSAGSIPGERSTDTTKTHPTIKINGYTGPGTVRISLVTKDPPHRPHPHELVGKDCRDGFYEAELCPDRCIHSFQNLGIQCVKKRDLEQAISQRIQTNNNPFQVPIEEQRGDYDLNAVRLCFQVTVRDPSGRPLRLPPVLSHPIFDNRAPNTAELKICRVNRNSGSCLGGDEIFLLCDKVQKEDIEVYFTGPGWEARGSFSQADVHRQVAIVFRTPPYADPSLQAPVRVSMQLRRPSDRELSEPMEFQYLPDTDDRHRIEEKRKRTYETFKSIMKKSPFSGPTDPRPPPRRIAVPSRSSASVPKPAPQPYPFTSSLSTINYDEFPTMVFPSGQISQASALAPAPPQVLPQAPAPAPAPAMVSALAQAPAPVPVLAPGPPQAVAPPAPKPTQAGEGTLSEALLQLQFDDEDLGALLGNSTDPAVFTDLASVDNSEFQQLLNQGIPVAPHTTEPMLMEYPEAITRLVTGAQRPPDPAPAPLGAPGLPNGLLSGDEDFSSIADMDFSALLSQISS

Row | IC50 (MCF7) | inhibition [2] | IC50 (MDA-MB-468) | IC50 (MDA-MB-231) | logP ([1]; read-out: logP) | Compound | logP [1]
1 | 6200 nM | Active | 3300 nM | 3300 nM | 2.86 | CC1=C/C(=N\NC(=O)c2ccncc2)c2c(O)cccc2C1=O | –
2 | 5300 nM | Active | 2900 nM | 3800 nM | 4.17 | CC1=C/C(=N\NC(=O)c2ccccc2O)c2c(O)cccc2C1=O | –
3 | 2700 nM | Active | 1900 nM | 1900 nM | 3.13 | CC1=C/C(=N\NC(=O)c2cccnc2)c2c(O)cccc2C1=O | –

More lines, now with the values behind:

Row | Compound | IC50 (MCF7) | inhibition [2] | IC50 (MDA-MB-468) | IC50 (MDA-MB-231) | logP ([1]; read-out: logP) | logP [1]
4 | CC1=CC(=O)c2c(O)cccc2C1=O [PLUMBAGIN] | 5500 nM | Active | 2500 nM | 3500 nM | – | 0.89
5 | CC1=C/C(=N\NC(=O)c2ccccc2)c2c(O)cccc2C1=O | 2800 nM | Active | 2000 nM | 2100 nM | 4 | –
